The values below come from ChEMBL document CHEMBL4020839, “Class I HDAC Inhibitors Display Different Antitumor Mechanism in Leukemia and Prostatic Cancer Cells Depending on Their p53 Status” (J Med Chem, 2018).

Molecules are shown by their SMILES. The source made the active and inactive calls. The calls are words filed in the database; no cut-off is given here.

One experiment has as its target Histone deacetylase 1 (Homo sapiens, UniProt Q13547). The experiment in a line: Inhibition of full length recombinant human C-terminal FLAG/His-tagged HDAC1 expressed in baculovirus expression system using Boc-Lys(acetyl)-AMC as substrate preincubated for 1 hr followed by substrate addition measured after 2 hrs by fluorescence assay. The procedure, abridged:
(§1)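 Recombinant HDAC incubated with serial compound dilutions at 30 °C for 1 h. Reaction run 2 h at 30 °C, stopped with developer containing trypsin and TSA. Fluorescence read after 30 min at 360/460 nm. Inhibition relative to control wells; IC50 from variable-slope fit.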

Experiment [1] addresses T1, Protein deacetylase HDAC6 (Homo sapiens, UniProt Q9UBN7).
T1 sequence (Q9UBN7 whole entry): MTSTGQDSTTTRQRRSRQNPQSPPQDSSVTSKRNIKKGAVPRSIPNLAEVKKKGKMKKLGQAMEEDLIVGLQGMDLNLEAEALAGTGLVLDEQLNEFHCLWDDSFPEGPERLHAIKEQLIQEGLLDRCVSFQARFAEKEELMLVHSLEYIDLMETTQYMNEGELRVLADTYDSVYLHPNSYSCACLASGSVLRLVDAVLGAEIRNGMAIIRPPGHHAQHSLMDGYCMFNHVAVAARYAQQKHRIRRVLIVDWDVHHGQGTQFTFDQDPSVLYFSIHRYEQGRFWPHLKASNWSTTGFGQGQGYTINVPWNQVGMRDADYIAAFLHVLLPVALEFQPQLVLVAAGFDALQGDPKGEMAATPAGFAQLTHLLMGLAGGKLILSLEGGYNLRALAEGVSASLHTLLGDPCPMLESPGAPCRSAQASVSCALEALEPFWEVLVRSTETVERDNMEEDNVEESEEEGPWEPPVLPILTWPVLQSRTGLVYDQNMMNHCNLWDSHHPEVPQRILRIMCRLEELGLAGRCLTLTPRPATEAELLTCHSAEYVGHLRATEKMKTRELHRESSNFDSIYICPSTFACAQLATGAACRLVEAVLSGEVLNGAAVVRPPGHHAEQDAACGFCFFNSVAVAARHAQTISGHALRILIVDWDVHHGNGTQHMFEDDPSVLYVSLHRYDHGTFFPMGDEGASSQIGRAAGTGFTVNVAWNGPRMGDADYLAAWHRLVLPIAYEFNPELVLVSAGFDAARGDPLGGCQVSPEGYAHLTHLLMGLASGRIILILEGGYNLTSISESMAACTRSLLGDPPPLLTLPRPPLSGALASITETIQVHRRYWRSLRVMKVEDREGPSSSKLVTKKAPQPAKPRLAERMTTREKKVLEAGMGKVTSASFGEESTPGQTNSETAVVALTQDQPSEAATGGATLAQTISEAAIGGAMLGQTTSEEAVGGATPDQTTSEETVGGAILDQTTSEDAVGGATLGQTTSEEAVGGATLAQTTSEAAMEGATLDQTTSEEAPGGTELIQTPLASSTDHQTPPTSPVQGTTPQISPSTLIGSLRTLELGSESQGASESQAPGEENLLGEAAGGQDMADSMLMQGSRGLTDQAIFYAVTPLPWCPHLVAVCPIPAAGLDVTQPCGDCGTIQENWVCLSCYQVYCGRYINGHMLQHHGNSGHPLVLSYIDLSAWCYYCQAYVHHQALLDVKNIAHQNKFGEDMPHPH
As to the kind of experiment: Inhibition of HDAC6 (unknown origin) using Boc-Lys(acetyl)-AMC as substrate preincubated for 1 hr followed by substrate addition measured after 2 hrs by fluorescence assay. The procedure, abridged:
as §1

Experiment [2] deals with MV4-11. As to the kind of experiment: Induction of apoptosis in human MV4-11 cells assessed as increase in cleaved caspase-3 level at 1 to 2 uM after 24 hrs by Western blot method. The class given is functional, cell-based. Put shortly:
(§2)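 MV4-11 (1,500,000/well) or PC-3 (300,000/well) grown 12 h, then treated 24 h at 1 and 2 μM, with 5 μM SAHA as reference. RIPA lysis, sonication and centrifugation, BCA normalization. NuPAGE 4–12% Bis-Tris gel in MES, transfer, primary antibodies 1/1000 overnight at 4 °C. Actin as loading control.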
On the technique in general: In western blotting, separated proteins are transferred to a membrane and probed.

The subject of experiment [3] is MV4-11. As to the kind of experiment: Induction of p53 degradation in human MV4-11 cells up to 2 uM up to 6 hrs by Western blot analysis. The class given is functional, cell-based.
Experiment [4] has as its system MV4-11. As to the kind of experiment: Downregulation of HDAC1 protein expression in human MV4-11 cells at 1 to 2 uM after 24 hrs by Western blot method. The class given is functional, cell-based. The procedure, abridged: as §2
The next experiment addresses Histone deacetylase 2 (Homo sapiens, UniProt Q92769). To be noted: 0.25 to 2 uM.
Experiment [5] has as its system MV4-11. The experiment in a line: Induction of p53 degradation in human MV4-11 cells up to 500 nM after 6 hrs in presence of proteasome inhibitor bortezomib by Western blot analysis. The class given is functional, cell-based.
The subject of experiment [6] is PC-3. As to the kind of experiment: Induction of apoptosis in human PC3 cells assessed as increase in cleaved caspase-3 level at 1 to 2 uM after 24 hrs by Western blot method. The class given is functional, cell-based. The procedure, abridged: as §2
Experiment [7] deals with PC-3. As to the kind of experiment: Downregulation of HDAC6 protein expression in human PC3 cells at 1 to 2 uM after 24 hrs by Western blot method. It counts as functional, cell-based. Put shortly:
as §2

Experiment [8] deals with MV4-11. As to the kind of experiment: Antiproliferative activity against human MV4-11 cells assessed as cell death at 2 to 10 uM after 24 to 48 hrs by CellTiter-Blue assay. The class given is functional, cell-based. The procedure, abridged:
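MV4-11 and PC-3 cells treated with 10 or 2 μM (or 0 μM) and sampled at 24 and 48 h. Viable cells measured by CellTiter-Blue resorufin fluorescence, read as in the EC50 assay, which is proportional to viable cell number. Representative of n = 2 experiments.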
In general terms: Alamar Blue is a resazurin reagent that responds to reducing activity.

The subject of experiment [9] is PC-3. As to the kind of experiment: Induction of morphological changes in human PC3 cells at 2 to 10 uM after 48 hrs by phase contrast microscopic method. It counts as functional, cell-based. The procedure, abridged:
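PC-3 cells treated 48 h with vehicle (DMSO), 2 μM or 10 μM and examined by phase-contrast light microscopy for morphology. Representative of n = 2.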

The target of another experiment is Histone deacetylase 4 (Homo sapiens, UniProt P56524). The experiment in a line: Inhibition of recombinant human N-terminal GST-tagged/C-terminal His-tagged HDAC4 (627 to 1084 residues) expressed in baculovirus expression system using Boc-Lys(trifluoroacetyl)-AMC as substrate preincubated for 1 hr followed by substrate addition measured after 2 hrs by fluorescence assay. Put shortly: as §1
Sequence of Histone deacetylase 4 (P56524 whole entry, the tested form may be a part): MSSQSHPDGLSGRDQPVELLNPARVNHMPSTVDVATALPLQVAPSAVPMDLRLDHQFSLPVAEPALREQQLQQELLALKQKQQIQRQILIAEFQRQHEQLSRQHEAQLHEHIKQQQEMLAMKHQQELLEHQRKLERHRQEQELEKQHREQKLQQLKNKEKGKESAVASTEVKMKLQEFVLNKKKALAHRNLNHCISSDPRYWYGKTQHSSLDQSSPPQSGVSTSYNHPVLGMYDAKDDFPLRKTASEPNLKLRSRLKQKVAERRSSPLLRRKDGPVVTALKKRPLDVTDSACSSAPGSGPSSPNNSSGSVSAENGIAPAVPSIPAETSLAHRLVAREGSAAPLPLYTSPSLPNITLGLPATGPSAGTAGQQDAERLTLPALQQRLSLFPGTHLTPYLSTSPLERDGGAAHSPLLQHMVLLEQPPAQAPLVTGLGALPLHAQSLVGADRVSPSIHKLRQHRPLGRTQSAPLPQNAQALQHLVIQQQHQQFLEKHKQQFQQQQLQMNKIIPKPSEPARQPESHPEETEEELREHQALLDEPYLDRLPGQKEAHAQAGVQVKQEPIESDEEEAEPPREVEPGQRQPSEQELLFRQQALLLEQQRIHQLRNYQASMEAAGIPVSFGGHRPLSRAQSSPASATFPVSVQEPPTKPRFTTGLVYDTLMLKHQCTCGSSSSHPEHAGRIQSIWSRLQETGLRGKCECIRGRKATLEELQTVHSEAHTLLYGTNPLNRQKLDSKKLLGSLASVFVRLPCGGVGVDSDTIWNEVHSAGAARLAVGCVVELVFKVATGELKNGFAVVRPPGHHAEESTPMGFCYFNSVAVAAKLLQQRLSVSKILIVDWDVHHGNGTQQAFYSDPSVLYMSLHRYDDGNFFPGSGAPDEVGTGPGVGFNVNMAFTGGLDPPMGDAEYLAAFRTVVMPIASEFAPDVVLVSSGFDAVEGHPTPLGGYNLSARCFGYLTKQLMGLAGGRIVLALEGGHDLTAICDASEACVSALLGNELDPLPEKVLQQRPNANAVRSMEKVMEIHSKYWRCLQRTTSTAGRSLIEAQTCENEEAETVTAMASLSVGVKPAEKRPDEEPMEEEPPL

Experiment [10] addresses Histone deacetylase 3 (Homo sapiens) (UniProt O15379). To be noted: 0.25 to 2 uM.

Sequence of Histone deacetylase 2 (Q92769 whole entry): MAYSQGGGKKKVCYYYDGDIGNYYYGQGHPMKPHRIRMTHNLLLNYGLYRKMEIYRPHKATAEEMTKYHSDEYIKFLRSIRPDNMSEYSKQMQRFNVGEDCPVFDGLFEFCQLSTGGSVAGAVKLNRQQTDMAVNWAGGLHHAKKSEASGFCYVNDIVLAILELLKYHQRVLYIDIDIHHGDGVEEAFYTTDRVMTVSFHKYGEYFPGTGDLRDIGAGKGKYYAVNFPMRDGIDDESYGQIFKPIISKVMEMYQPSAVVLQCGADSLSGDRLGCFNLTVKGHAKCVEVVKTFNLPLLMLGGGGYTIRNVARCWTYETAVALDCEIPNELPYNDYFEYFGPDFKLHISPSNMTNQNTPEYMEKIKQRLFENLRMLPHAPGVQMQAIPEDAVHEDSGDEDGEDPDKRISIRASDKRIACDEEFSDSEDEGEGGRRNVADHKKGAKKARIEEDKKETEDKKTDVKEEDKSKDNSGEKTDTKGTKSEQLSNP
Sequence of Histone deacetylase 3 (Homo sapiens) (O15379 whole entry): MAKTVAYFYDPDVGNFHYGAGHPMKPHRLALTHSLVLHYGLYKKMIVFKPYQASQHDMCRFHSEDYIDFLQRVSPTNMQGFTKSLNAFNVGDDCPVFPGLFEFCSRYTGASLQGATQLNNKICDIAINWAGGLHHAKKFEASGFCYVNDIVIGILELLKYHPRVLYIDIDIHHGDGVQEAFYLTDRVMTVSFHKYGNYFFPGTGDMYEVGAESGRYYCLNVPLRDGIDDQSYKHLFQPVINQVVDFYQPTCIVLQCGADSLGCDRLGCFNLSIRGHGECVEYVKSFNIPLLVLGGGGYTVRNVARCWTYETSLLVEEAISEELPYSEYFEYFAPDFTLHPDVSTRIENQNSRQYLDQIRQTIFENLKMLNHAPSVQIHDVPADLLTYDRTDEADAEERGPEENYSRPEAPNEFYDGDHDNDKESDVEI
Sequence of Histone deacetylase 1 (Q13547 whole entry): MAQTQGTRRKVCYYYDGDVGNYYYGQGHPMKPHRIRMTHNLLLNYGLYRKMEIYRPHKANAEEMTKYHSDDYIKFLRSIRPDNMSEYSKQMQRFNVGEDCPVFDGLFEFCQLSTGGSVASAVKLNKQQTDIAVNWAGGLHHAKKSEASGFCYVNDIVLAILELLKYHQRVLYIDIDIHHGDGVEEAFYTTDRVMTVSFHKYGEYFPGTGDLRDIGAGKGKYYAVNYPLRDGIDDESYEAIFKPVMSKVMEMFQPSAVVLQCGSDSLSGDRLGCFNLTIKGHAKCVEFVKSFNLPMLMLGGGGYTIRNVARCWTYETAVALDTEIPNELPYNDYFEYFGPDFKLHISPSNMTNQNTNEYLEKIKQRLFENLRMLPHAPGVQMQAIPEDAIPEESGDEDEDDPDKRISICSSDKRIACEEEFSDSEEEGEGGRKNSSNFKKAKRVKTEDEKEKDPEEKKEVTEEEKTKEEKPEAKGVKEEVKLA

Take `CCCNNC(=O)c1ccc(NC(=O)[C@H](Cc2c[nH]c3ccccc23)NC(=O)c2ccc(OC)cc2)cc1`: the IC50 (as a rule, the midpoint of a concentration-inhibition curve) at Histone deacetylase 1 is 0.00954 µM; in experiment [1], 50 to 100 µM; at Histone deacetylase 4 it was over 50 µM. Besides, the result with MV4-11 [2], with MV4-11 [3] and in the experiment with MV4-11 [8] was Active. Moreover, the result in the experiment on MV4-11 [4], in the experiment with MV4-11 [5], in the experiment with PC-3 [6], in the experiment with PC-3 [7] and in the experiment on PC-3 [9] was inactive. In addition, the inhibition result (at Histone deacetylase 2; in experiment [10]) was “Active” each time.
